Data set [1] in a line: Biodistribution in iv dosed rhesus monkey liver. The class given is ADME, organism-based, Macaca mulatta. The following applies: in vivo. Summed up: (§1)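 Dynamic PET imaging of a single nonhuman primate after injection of the 18F tracer. Regional heart, liver and lung activity was read from the images. Heart-to-blood activity ratios were taken at 80–90 min post-injection.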

The test system of a further data set is Heart. The data set is described as follows: Drug uptake in rat heart assessed as neuronal uptake rate per gram of wet weight after 10 mins constant infusion measured up to 140 mins. The note with it: ex_vivo. The class given is ADME, tissue-based. Summed up:
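Isolated working rat heart with uptake-2 blocked by 54 μM corticosterone in the perfusion buffer. Radiotracer was infused for 10 min at constant perfusate concentration to give the neuronal uptake rate Kup (ml/min/g wet).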

The nature of data set [2]: Biodistribution in iv dosed rhesus monkey heart. The class given is ADME, organism-based, Macaca mulatta. The following applies: in vivo. In a few lines: as §1
Data set [3] is described as follows: Biodistribution in iv dosed rhesus monkey lungs. The class given is ADME, organism-based, Macaca mulatta, Lung. The following applies: in vivo. In a few lines:
as §1

Data set [4] can be described thus: Biodistribution in iv dosed rhesus monkey left ventricle. In kind it is ADME, organism-based, Macaca mulatta, Heart left ventricle. The following applies: in vivo. In a few lines: as §1

On to `C[C@H](N[11CH3])[C@H](O)c1cccc(O)c1`, for which, in data set [1], the Drug uptake result is recorded as “Active”. For `N=C(N)NCc1ccc([18F])cc1`, the Drug uptake in the data set on Heart came to 1.2 mL/min/g.

Regarding `N=C(N)NCc1cccc([123I])c1` [IOBENGUANE I 123], the Drug uptake result in data set [1] is on record as “Active”.

As for `N=C(N)NCCc1ccc([18F])c(O)c1`, the Drug uptake result in data set [2] was “Active”; in data set [3], “Not Active”; in data set [1], “Active”; in data set [4] it was “Active”.

The values are drawn from ChEMBL document CHEMBL2331200, “Synthesis and bioevaluation of [(18)F]4-fluoro-m-hydroxyphenethylguanidine ([(18)F]4F-MHPG): a novel radiotracer for quantitative PET studies of cardiac sympathetic innervation” (Bioorg Med Chem Lett, 2013).
